Experimental data reported in ChEMBL document CHEMBL4422612, “Small Molecule Inhibitor that Stabilizes the Autoinhibited Conformation of the Oncogenic Tyrosine Phosphatase SHP2” (J Med Chem, 2019).

Legend:
[1] = biological target: T1, Tyrosine-protein phosphatase non-receptor type 11 (Homo sapiens, UniProt Q06124); assay: Inhibition of wild type recombinant human SHP2 using H-Glu-Phe-pTyr-Ala-Glu-Val-Gly-Arg-Ser-Pro-Pro-Asp-Pro-Ala-Lys as substrate preincubated for 30 mins followed by substrate addition and measured after 30 mins by Malachite Green-reagent based assay
T1 sequence (Q06124 whole entry): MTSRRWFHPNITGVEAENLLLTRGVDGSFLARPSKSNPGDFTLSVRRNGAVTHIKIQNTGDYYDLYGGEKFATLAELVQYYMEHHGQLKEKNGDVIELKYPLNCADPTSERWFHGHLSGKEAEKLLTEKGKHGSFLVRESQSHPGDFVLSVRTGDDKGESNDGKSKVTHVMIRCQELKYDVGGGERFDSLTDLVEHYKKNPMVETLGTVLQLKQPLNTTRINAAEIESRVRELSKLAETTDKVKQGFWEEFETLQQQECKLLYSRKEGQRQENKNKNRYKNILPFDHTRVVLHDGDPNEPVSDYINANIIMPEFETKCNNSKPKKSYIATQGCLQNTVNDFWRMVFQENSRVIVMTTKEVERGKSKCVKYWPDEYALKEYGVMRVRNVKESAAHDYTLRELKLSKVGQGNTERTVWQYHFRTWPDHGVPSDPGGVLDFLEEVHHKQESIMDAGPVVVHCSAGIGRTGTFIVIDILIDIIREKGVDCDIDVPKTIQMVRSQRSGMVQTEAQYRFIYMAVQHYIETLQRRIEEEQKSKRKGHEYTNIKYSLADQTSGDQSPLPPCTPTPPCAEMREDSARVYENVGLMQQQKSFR
Outline: (§1)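 Full-length SHP2 or SHP1 (0.1 µg) preincubated with compound 30 min at room temperature in 25 mM Tris-HCl pH 7.4, 50 mM NaCl, 5 mM DTT, 2.5 mM EDTA. Phospho-peptide substrate added to 50 µM final; 30 min at 30 °C. Released phosphate read by Malachite Green at OD620. IC50 from six concentrations; three experiments.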

[2] = biological target: Tyrosine-protein phosphatase non-receptor type 6 (Homo sapiens, UniProt P29350); assay: Inhibition of wild type recombinant human SHP1 using H-Glu-Phe-pTyr-Ala-Glu-Val-Gly-Arg-Ser-Pro-Pro-Asp-Pro-Ala-Lys as substrate preincubated for 30 mins followed by substrate addition and measured after 30 mins by Malachite Green-reagent based assay; outline: as §1
[3] = biological target: T1, Tyrosine-protein phosphatase non-receptor type 11; assay: Binding affinity to full length wild type His-tagged SHP2 (unknown origin) by MST assay
Outline: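 His-tagged SHP2 (200 nM) in 50 mM Tris-HCl pH 8.0, 10 mM NaCl, 0.005% Tween 20, labelled with red-tris-NTA dye. Mixed 1:1 with a 15-step 2-fold dilution series from 600 µM made in PBS/0.005% Tween 20. MST run at 50% power with red filter; one-site fit gives Kd. Mean ± SD of three experiments.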

[4] = system: MEF; assay: Growth inhibition of PTPN11-depleted MEF at 6 uM after 24 to 72 hrs by cell proliferation-based assay; details: mouse
Outline: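 Ptpn11 fl/fl and Ptpn11 +/+ MEFs, both Ade-Cre+, infected with adeno-Cre, then given 6 µM compound or DMSO. Growth measured at 24, 48 and 72 h by One Solution proliferation assay. SHP2 loss confirmed by immunoblot. Triplicates from one of three experiments.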

[5] = system: NCI-H661; assay: Induction of apoptosis in human NCI-H661 cells assessed as viable cells at 10 uM after 24 hrs by Annexin V/FITC-staining based FACS analysis (reference value: 86.9%); type: functional; details: NCI-H661, 24 h, read-out: Activity
[6] = system: NCI-H661; assay: Induction of apoptosis in human NCI-H661 cells assessed as early apoptotic cells at 10 uM after 24 hrs by Annexin V/FITC-staining based FACS analysis (reference value: 5%); type: functional
[7] = system: NCI-H661; assay: Induction of apoptosis in human NCI-H661 cells assessed as late apoptotic cells at 10 uM after 24 hrs by Annexin V/FITC-staining based FACS analysis (reference value: 3.5%); type: functional
[8] = system: NCI-H661; assay: Induction of apoptosis in human NCI-H661 cells assessed as necrotic cells at 10 uM after 24 hrs by Annexin V/FITC-staining based FACS analysis (reference value: 4.6%); type: functional
[9] = system: NCI-H661; assay: Induction of apoptosis in human NCI-H661 cells assessed as viable cells at 20 uM after 24 hrs by Annexin V/FITC-staining based FACS analysis (reference value: 86.9%); type: functional; details: NCI-H661, 24 h, read-out: Activity
[10] = system: NCI-H661; assay: Induction of apoptosis in human NCI-H661 cells assessed as early apoptotic cells at 20 uM after 24 hrs by Annexin V/FITC-staining based FACS analysis (reference value: 5%); type: functional
[11] = system: NCI-H661; assay: Induction of apoptosis in human NCI-H661 cells assessed as late apoptotic cells at 20 uM after 24 hrs by Annexin V/FITC-staining based FACS analysis (reference value: 3.5%); type: functional
[12] = system: NCI-H661; assay: Induction of apoptosis in human NCI-H661 cells assessed as necrotic cells at 20 uM after 24 hrs by Annexin V/FITC-staining based FACS analysis (reference value: 4.6%); type: functional
[13] = biological target: T1, Tyrosine-protein phosphatase non-receptor type 11; assay: Inhibition of recombinant full length human GST-tagged SHP2 PTP domain using phospho-peptide as substrate pre-incubated for 30 mins before substrate addition and measured after 30 mins
[14] = biological target: Tyrosine-protein phosphatase non-receptor type 11 (Homo sapiens, UniProt Q06124, E76K); assay: Inhibition of recombinant full length human GST-tagged SHP2 E76K mutant using phospho-peptide as substrate pre-incubated for 30 mins before substrate addition and measured after 30 mins
Chain of Tyrosine-protein phosphatase non-receptor type 11 (Homo sapiens, UniProt Q06124, E76K) (Q06124 as listed by the source E76K): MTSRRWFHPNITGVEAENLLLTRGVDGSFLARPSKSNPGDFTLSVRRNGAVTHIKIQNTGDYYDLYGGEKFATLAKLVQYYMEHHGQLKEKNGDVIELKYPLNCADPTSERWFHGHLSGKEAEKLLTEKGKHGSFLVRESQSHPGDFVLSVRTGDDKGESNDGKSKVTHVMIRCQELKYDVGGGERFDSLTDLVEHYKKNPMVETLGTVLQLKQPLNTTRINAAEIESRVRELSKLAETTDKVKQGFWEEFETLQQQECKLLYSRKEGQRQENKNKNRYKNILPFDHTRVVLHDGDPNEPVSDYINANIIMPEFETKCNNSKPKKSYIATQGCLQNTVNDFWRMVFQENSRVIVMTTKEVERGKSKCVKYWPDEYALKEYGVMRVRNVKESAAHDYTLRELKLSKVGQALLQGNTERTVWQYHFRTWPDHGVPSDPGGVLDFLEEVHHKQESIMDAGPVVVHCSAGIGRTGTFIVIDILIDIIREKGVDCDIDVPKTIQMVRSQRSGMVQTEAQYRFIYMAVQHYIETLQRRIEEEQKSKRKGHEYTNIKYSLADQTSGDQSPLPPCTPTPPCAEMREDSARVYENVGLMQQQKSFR

Chain of Tyrosine-protein phosphatase non-receptor type 6 (P29350 whole entry): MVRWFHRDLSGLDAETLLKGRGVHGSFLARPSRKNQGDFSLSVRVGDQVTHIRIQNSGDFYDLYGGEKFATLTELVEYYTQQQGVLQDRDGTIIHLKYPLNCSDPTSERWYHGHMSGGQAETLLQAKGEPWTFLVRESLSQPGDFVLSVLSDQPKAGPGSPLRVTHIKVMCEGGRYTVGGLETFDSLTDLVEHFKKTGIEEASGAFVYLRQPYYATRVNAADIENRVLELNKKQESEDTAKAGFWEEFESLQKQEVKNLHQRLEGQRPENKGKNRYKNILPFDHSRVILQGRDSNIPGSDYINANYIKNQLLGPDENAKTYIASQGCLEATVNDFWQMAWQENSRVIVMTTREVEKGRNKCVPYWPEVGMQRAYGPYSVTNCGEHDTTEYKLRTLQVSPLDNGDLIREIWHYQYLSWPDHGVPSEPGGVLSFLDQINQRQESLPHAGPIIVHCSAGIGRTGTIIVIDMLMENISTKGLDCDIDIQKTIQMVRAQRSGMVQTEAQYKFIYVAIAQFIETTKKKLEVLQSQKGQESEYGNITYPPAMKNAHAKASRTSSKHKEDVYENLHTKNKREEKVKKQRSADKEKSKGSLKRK

IC50 [1]: 9.8 µM | IC50 [2]: 72.7 µM | Kd [3]: 69 µM | IC50 [13]: 20.9 µM | IC50 [14]: 7.67 µM
Compound: CCOc1cc(O)c(C(=O)/C=C/c2ccc(Cl)cc2Cl)cc1CN1CCC=C(n2c(=O)[nH]c3ccccc32)C1
Activity [4]: Non-Toxic | viability at 10 µM [5]: 76.8% | Activity [6]: 9.7% | Activity [7]: 7.3% | Activity [8]: 6.2% | viability at 20 µM [9]: 57.6% | Activity [10]: 12.6% | Activity [11]: 21% | Activity [12]: 8.9%
